“And” between values parts separate entries of the source, which are not always exact repeats. Equal values may be shown once. The source made the active and inactive calls. No cut-off for these calls is given here.
Tests used:
[1] = target: T1, Adenosine receptor A1 (Homo sapiens) (UniProt P30542); assay: Modulation of human adenosine A1 receptor expressed in CHO-K1 cells assessed as stabilization of [125I]ABA-receptor-G protein ternary complex at 50 uM by dissociation kinetic assay; assay type: cell-based
T1 sequence (whole entry): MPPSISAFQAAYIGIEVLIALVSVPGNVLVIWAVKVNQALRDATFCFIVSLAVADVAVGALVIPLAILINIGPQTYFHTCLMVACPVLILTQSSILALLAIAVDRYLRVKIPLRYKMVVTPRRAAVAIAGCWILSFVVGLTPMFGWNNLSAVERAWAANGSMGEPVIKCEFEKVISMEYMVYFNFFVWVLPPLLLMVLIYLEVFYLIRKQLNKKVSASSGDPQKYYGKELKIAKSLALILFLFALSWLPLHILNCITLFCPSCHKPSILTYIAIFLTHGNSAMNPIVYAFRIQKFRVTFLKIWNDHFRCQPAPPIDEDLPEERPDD
In short: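 CHO-K1 membranes with human A1AR (10 µg) equilibrated 90 min at room temperature with 0.5 nM [125I]-ABA in 10 mM HEPES pH 7.2, 0.5 mM MgCl2, 1 U/mL ADA. Modulator (0.1-50 µM final) added for 30 min. Dissociation started with 100 µM BW-1433 plus 25 µM GTPγS for 10 min, then filtration and counting. K-score = 100×(B−Bo)/(Beq−Bo); n = 3. EC50 from variable-slope sigmoidal fit.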

[2] = target: T1, Adenosine receptor A1 (Homo sapiens); assay: Displacement of [3H]CPX from human adenosine A1 receptor expressed in CHO-K1 cells at 50 uM; assay type: cell-based
In short: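 Incubated with 2 nM [3H]CPX and 50 µM modulator (final) for 90 min at room temperature. Nonspecific binding defined with 100 µM NECA. Filtration and scintillation counting; triplicate, given as % inhibition versus control.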

[3] = target: T2, Adenosine receptor A1 (Homo sapiens, UniProt P30542); assay: Modulation of human adenosine A1 receptor expressed in CHO-K1 cells assessed as allosteric effect on [125I]ABA dissociation; assay type: cell-based
T2 sequence (P30542 whole entry): T1 sequence (whole entry)

[4] = target: T1, Adenosine receptor A1 (Homo sapiens); assay: (§1) Antagonist activity at human adenosine A1 receptor expressed in FlpIn-CHO cells assessed as inhibition of R-PIA-mediated ERK1/2 phosphorylation; assay type: functional, cell-based
[5] = target: T2, Adenosine receptor A1; assay: as §1; assay type: functional, cell-based; conditions: read-out: pA2 (converted)
[6] = target: T2, Adenosine receptor A1; assay: Antagonist activity at human adenosine A1 receptor expressed in CHO-K1 cells assessed as reduction of [3H]CCPA specific equilibrium binding; assay type: cell-based
[7] = target: T2, Adenosine receptor A1; assay: Antagonist activity at human adenosine A1 receptor assessed as inhibition of R-PIA-mediated [35S]GTPgammaS binding to G protein; assay type: functional; conditions: read-out: pA2 (converted)
In short: (§2)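 Membranes (15 µg) from CHO FlpIn cells stably expressing human A1AR. Preincubated 60 min at 30 °C in 10 mM HEPES, 100 mM NaCl, 10 mM MgCl2, pH 7.4, with 10 µM GDP, R-PIA (0.01 nM - 1 µM) ± increasing modulator concentrations. [35S]GTPγS (100 pM) then added for another 30 min at 30 °C. Filtration and scintillation counting; three experiments in duplicate.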

[8] = target: T1, Adenosine receptor A1 (Homo sapiens); assay: Inverse agonist activity at human adenosine A1 receptor assessed as reduction of inhibition of R-PIA-mediated [35S]GTPgammaS binding to G protein; assay type: functional; in short: as §2

| SMILES | Activity [1] | inhibition [2] [%] | EC50 [3] [µM] | other results |
| --- | --- | --- | --- | --- |
| CCOC(=O)c1c(N)sc2c1-c1ccccc1C2 | < 5% |  |  |  |
| Nc1ccccc1C(=O)NNc1ccccc1Cl | < 5% |  |  |  |
| CCOC(=O)c1nn(-c2ccc(I)cc2)c(=O)c2c(N)scc12 | 65.4% | 100 | 7.1 | Kb [5]: 0.0794 µM |
| CCOC(=O)c1nn(-c2ccccc2)c(=O)c2c(N)scc12 | 60.4% | 22.8 | 13.6 | Kb [5]: 0.0158 µM |
| Cc1nc2ccccc2c(C(=O)O)c1N | < 5% |  |  |  |
| NC(=O)c1nnc2ccccc2c1N | < 5% |  |  |  |
| NNC(=O)c1nccnc1N | < 5% |  |  |  |
| Nc1ccccc1C(=O)N/N=C/c1ccc2c(c1)OCO2 | < 5% |  |  |  |
| CCOC(=O)c1nn(-c2ccc(C(F)(F)F)cc2)c(=O)c2c(N)scc12 | 81% | 77.2 | 8.4 | Activity [4]: inactive |
| CCOC(=O)c1c(C)nsc1N | < 5% |  |  |  |
| CCOC(=O)c1nn(-c2ccc([N+](=O)[O-])cc2)c(=O)c2c(N)scc12 | 19.6% | 73.4 | 13 | Activity [4]: inactive |
| Nc1ccc(Cl)cc1C(=O)NCc1ccccn1 | < 5% |  |  |  |
| CCOC(=O)c1cnn(C)c1N | < 5% |  |  |  |
| NC(=O)c1nnn(Cc2ccc(F)cc2)c1N | < 5% |  |  |  |
| Nc1[nH]nc2[nH]c(-c3ccccc3)cc(=O)c12 | < 5% |  |  |  |
| CCOC(=O)c1nn(-c2ccc(O)cc2)c(=O)c2c(N)scc12 | 75.9% | 65.8 | 7.1 | Kb [5]: 0.0398 µM |
| CCOC(=O)c1nn(-c2cccc(Cl)c2)c(=O)c2c(N)scc12 | 69.2% | 100 | 5.7 | Ki [6]: 0.00575 µM; Kb [5]: 0.002 µM; Kb [7]: 0.00794 µM; Activity [8]: Dose-dependent effect |
| Nc1nccnc1C(=O)NNS(=O)(=O)c1ccc(Cl)cc1 | < 5% |  |  |  |
| COc1ccc(-n2nc(C(=O)O)c3csc(N)c3c2=O)cc1 | 55.8% | 29.5 | 2.6 | Activity [4]: inactive |
| CSc1nc(C(N)=O)c(N)s1 | < 5% |  |  |  |
| Cc1sc(N)c(C(=O)c2cccs2)c1C | 33.2% | 50.3 | 11.2 | Activity [4]: inactive |
| Nc1nccnc1C(=O)N/N=C/c1ccco1 | < 5% |  |  |  |
| Nc1nccnc1C(=O)N/N=C/c1ccc(Cl)cc1 | < 5% |  |  |  |
| Nc1scc2c(C(=O)O)nn(-c3ccccc3)c(=O)c12 |  |  | 9.8 |  |
| CCOC(=O)c1nn(-c2ccc(OC(C)=O)cc2)c(=O)c2c(N)scc12 | 66.6% | 48.9 | 2.5 | Kb [5]: 0.0398 µM |
| CCOC(=O)c1cnc(SCC(=O)c2cc(Cl)c(Cl)s2)nc1N | 11% |  |  |  |
| Nc1ccc(Cl)cc1C(=O)NCc1ccncc1 | < 5% |  |  |  |
| Nc1cc(Cl)ccc1C(=O)N1CCSCC1 | 6% |  |  |  |
| CCOC(=O)c1nn(-c2ccc(C(C)(C)C)cc2)c(=O)c2c(N)scc12 | 59% | 23 | 9.75 | Activity [4]: inactive |
| CCOC(=O)c1cn[nH]c1N | < 5% |  |  |  |

Second part, led by results:

| Activity [1] | inhibition [2] [%] | EC50 [3] [µM] | SMILES | other results |
| --- | --- | --- | --- | --- |
| < 5% |  |  | NC(=O)c1cc(Cl)c(Cl)cc1C(N)=O |  |
| 66.1% | 32 | 2.7 | CCOC(=O)c1nn(-c2cccc(C(F)(F)F)c2)c(=O)c2c(N)scc12 | Activity [4]: inactive |
| < 5% |  |  | COc1cccc(-c2cc3c(c(N)c2C#N)c(=O)oc2ccccc23)c1 |  |
| 68.6% | 92.5 | 4.3 | CCOC(=O)c1nn(-c2ccc(OC)cc2)c(=O)c2c(N)scc12 | Kb [5]: 0.2 µM |
| < 5% |  |  | Nc1c2c(=O)cc(-c3ccccc3)[nH]c2nn1-c1ccccc1 |  |
| < 5% |  |  | Nc1nccnc1C(=O)N/N=C/c1ccc(C(F)(F)F)cc1 |  |
| 5% |  |  | COc1ccc(-n2nc(C(=O)OC(C)(C)C)c3csc(N)c3c2=O)cc1 |  |
| < 5% |  |  | NC(=O)c1nnn(Cc2ccc(Cl)cc2)c1N |  |
| < 5% |  |  | NC(=O)c1ncccc1C(=O)O |  |
| 68.5% | 21.5 | 4.9 | CCOC(=O)c1nn(-c2ccc(OS(=O)(=O)C(F)(F)F)cc2)c(=O)c2c(N)scc12 | Activity [4]: inactive |
| < 5% |  |  | Cc1nn(-c2ccccc2)c2nc(N)c(C(N)=O)cc12 |  |
| < 5% |  |  | Nc1ccccc1C(=O)NC1CCCCNC1=O (stereo not drawn) |  |
| 80.3% and 80% | 32.3 | 3.95 | Cc1c(C(=O)Nc2ccccc2)sc(N)c1C(N)=O | Activity [4]: inactive |

— ChEMBL document CHEMBL1140091, “2-aminothienopyridazines as novel adenosine A1 receptor allosteric modulators and antagonists” (J Med Chem, 2008)
